Assay results from PubChem BioAssay AID504413 (Broad Institute, 2011).
Inconclusive results are not listed. Activity calls are given as the source filed them.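 The calls were made as follows: active = in every test run, the fitted curve rises past 10% of the positive control effect within the tested doses; inconclusive = runs disagree, or a flat fit at moderate level, or poor fit; inactive = all runs inactive, including signal going the wrong way.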

What was measured:
[1] = apoptosis induction in A1-BIM primed fibroblasts – cell-based, A1-2A-BIM MEF, luminescence, dry powder, A1 inhibitor project, dose response (AID 504413); conditions: MEF A1-2A-BIM cells, caspase-3/7 Glo luminescence; stronger effect = higher value
In short: (§1)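 technique = Caspase-3/7 luminescence from DEVD-luciferin substrate reagent | assay system = A1-2A-BIM-expressing MEF cells | input = 2500 cells per well | incubation = 3 h compound exposure (37 °C), 1 h reagent (RT)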

[2] = tested on: MEF A1-2A-BIM cells, caspase-3/7 Glo luminescence; experiment: as above
In short: as §1

| SMILES | max activity [1] | AC10 [2] [µM] |
| --- | --- | --- |
| COc1nc2ccccc2c(Sc2ccc(C)cc2)c1[N+](=O)[O-] | -2.09% (inactive) |  |
| COc1c([N+](=O)[O-])c(=O)n(C)c2ccccc12 | -4.02% (inactive) |  |
| COc1ccc(CCNc2nc(N3CCOCC3)nc(N3CCOCC3)n2)cc1OC | -1.95% (inactive) |  |
| O=C(COc1ccc(Cl)cc1Cl)NNc1nc(N2CCOCC2)nc(N2CCOCC2)n1 | -3.81% (inactive) |  |
| COc1ccc(N2CCN(c3nc(NCCc4ccc(OC)c(OC)c4)nc(N4CCOCC4)n3)CC2)cc1 | -3.19% (inactive) |  |
| Cn1c(=O)c([N+](=O)[O-])c(Cl)c2ccccc21 |  | 2.6 |
| O=c1[nH]c2ccccc2c(O)c1[N+](=O)[O-] | 0.403% (inactive) |  |
| COCCn1c(=O)c([N+](=O)[O-])c(Cl)c2ccccc21 |  | 1.9 |
| C/C(=N\Nc1nc(N2CCCCC2)nc(N2CCCCC2)n1)c1ccc(F)cc1 | 0.285% (inactive) |  |
| CCn1c(=O)c(Sc2ccc(C)cc2)c(Sc2ccc(C)cc2)c2ccccc21 | 3.42% (inactive) |  |
| COc1ccc(CCNc2nc(N3CCCC3)nc(N3CCCC3)n2)cc1OC | 4.48% (inactive) |  |
| Cn1c(=O)c([N+](=O)[O-])c(Sc2ccccn2)c2ccccc21 |  | 3.78 |
| COc1nc2ccccc2c(Cl)c1[N+](=O)[O-] | -3.3% (inactive) |  |
| Cc1ccc(Sc2c(Sc3ccc(C)cc3)c3ccccc3n(C)c2=O)cc1 | 0.915% (inactive) |  |
| Cc1ccc(Sc2c([N+](=O)[O-])c(=O)n(C)c3ccccc23)cc1 |  | 7.28 |
| Cc1ccc(S(=O)(=O)c2c([N+](=O)[O-])c(=O)n(C)c3ccccc23)cc1 |  | 7.02 |
| Cn1c(=O)c(Sc2ccccn2)c(Sc2ccccn2)c2ccccc21 | -0.138% (inactive) |  |
| COCCn1c(=O)c(Sc2ccc(C)cc2)c(Sc2ccc(C)cc2)c2ccccc21 | 4.03% (inactive) |  |
| Cc1ccc(Sc2c(Sc3ccc(C)cc3)c3ccccc3n(Cc3ccccc3)c2=O)cc1 | 6.71% (inactive) |  |
